Data reported in PMC7056463 (British Journal of Pharmacology, 2020).
Positions of bridges follow the written chain, without caps; N, C: chain ends. Residues, ends and D or L forms follow the SMILES beside them. No end group written: not given here.

Tests used:
murine GC‐B = biological target: T1, murine GC‐B (Mus musculus, UniProt Q6VVW5); test: cGMP formation in GC‐B‐transfected HEK293 cells; type: cell-based; details: 1 μM peptide, 5 min; cGMP ELISA; n = 3 in triplicates
T1 sequence (Q6VVW5 17-1047): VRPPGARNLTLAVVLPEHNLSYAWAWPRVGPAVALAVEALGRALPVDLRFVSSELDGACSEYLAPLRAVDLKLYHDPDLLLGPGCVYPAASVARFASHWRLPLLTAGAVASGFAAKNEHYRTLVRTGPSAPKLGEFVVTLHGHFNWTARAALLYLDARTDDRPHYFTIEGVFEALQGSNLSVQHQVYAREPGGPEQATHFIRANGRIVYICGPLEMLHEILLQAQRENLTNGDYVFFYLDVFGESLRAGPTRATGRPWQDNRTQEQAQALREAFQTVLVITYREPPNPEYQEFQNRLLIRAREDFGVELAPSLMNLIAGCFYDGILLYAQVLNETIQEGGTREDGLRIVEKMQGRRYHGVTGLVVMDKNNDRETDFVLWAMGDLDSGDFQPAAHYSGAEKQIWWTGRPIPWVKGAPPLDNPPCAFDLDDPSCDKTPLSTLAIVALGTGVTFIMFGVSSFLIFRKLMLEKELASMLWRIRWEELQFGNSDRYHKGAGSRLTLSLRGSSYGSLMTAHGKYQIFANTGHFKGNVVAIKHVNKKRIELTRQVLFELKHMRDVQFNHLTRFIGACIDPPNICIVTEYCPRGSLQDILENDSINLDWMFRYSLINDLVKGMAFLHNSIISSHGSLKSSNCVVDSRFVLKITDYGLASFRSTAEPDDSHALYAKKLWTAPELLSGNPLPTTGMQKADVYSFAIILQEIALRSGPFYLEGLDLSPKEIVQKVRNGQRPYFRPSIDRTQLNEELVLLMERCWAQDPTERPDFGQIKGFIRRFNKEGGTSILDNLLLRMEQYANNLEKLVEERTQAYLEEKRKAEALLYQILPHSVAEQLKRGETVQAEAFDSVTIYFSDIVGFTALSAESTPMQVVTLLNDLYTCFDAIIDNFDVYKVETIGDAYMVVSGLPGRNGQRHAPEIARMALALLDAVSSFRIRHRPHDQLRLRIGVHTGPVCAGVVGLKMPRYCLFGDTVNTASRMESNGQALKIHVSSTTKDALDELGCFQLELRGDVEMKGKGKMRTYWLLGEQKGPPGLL
Method in brief: (§1)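 HEK293 cells in DMEM/10% FBS were transfected with murine GC‐A or GC‐B plasmid (PolyFect, DMEM/0.5% FBS); empty‐plasmid cells served as controls. After 24 h, cells were exposed to 1 μM peptide or Tris vehicle for 5 min, washed in cold HBSS and lysed. cGMP was measured by ELISA (405 nm, 570 nm correction) in pmol/mL; n = 3 in triplicates.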

[1] = test system: GC‐A and GC‐B double‐transfected HEK cells; test: Dose–response of cGMP in GC‐A and GC‐B double‐transfected HEK cells; type: cell-based, mouse; details: compared to BNP1‐32
Method in brief: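 HEK293 cells were transfected with both murine GC‐A and GC‐B plasmids and used 24 h later. Cells were stimulated for 5 min with peptide at graded concentrations in Tris vehicle, washed in cold HBSS and lysed. cGMP was quantified by ELISA (405/570 nm). EC50 came from a sigmoidal dose–response fit, and curves were compared by two‐way ANOVA.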

C57B/L6J mice = test: Plasma cGMP after bolus injection in normotensive mice; type: in vivo, mouse; details: plasma taken after 4 min haemodynamic measurement, cGMP ELISA
Method in brief: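 Male 16‐week C57B/L6J mice (randomised, blinded) were anaesthetised with isoflurane, ventilated and kept at about 37°C, with a carotid pressure catheter and jugular cannula. After a 10‐min baseline, an i.v. bolus of 1.67 nmol peptide g‐1 or saline was given and haemodynamics followed for 4 min. EDTA blood was then taken by LV puncture. Plasma cGMP was ELISA‐measured after 95% ethanol extraction; n = 7 per peptide, 5 saline.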

[2] = test system: spontaneously hypertensive rats; test: Cardiac ANP and BNP mRNA by real time PCR in spontaneously hypertensive rats; type: in vivo, rat; details: SHR; 3 days administration; RT‐PCR, relative to saline treated rats; n = 6
Method in brief: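 After 3 days of subcutaneous osmotic minipump infusion (300 ng kg‐1 min‐1; saline controls) in male 12‐week SHR, cardiac RNA was isolated. 1 μg RNA was reverse‐transcribed and SYBR Green qPCR run with rat ANP and BNP primers. Melting curves checked product purity. Values are relative to saline‐treated rats; n = 6 per group.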

murine GC‐A = biological target: T2, murine GC‐A (Mus musculus, UniProt P18293); test: cGMP formation in GC‐A‐transfected HEK293 cells; type: cell-based; details: 1 μM peptide, 5 min; cGMP ELISA; n = 3 in triplicates
T2 sequence (P18293 29-1057): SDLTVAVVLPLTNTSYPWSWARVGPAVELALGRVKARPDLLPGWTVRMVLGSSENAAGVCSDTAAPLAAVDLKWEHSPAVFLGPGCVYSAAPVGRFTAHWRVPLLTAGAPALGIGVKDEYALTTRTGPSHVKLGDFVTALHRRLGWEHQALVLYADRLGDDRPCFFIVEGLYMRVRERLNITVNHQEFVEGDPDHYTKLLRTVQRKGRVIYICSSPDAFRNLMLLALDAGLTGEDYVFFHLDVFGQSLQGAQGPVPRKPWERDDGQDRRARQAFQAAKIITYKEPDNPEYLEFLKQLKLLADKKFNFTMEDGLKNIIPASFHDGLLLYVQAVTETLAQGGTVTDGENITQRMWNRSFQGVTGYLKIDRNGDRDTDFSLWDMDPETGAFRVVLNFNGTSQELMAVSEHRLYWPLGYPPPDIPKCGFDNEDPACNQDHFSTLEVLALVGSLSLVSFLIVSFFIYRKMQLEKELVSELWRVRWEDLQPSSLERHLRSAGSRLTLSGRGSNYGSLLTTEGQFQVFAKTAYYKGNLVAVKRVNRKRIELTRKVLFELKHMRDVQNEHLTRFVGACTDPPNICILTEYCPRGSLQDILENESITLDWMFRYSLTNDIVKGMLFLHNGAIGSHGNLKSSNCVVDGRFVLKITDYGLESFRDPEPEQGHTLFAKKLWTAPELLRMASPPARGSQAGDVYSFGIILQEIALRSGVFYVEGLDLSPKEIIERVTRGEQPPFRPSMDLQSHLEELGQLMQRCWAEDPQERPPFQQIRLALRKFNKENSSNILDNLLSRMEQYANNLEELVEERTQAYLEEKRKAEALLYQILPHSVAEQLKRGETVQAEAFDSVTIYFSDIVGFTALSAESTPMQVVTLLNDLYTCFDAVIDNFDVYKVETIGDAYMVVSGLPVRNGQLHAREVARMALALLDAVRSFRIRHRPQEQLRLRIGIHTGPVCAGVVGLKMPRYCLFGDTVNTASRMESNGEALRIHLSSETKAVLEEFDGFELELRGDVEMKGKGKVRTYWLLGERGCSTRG
Method in brief: as §1

[3] = test system: spontaneously hypertensive rats; type: in vivo, rat
[4] = Degradation of hBNP by human lung homogenate; type: in vitro ADME; details: 10 μM peptide; human lung homogenate 90 μg protein 150 μL buffer; Tris 50 mM pH 7.5 with 0.1% BSA; 37°C; 10 min; LCMS

CC[C@H](C)[C@@H]1NC(=O)[C@H](CCCNC(=N)N)NC(=O)[C@H](CC(=O)O)NC(=O)[C@H]([C@@H](C)CC)NC(=O)[C@H](CCCCN)NC(=O)[C@H](Cc2c[nH]cn2)NC(=O)CNC(=O)[C@H](Cc2ccccc2)NC(=O)[C@@H](NC(=O)[C@H](CO)NC(=O)[C@H](CO)NC(=O)[C@@H](NC(=O)[C@H](Cc2c[nH]cn2)NC(=O)[C@@H](NC(=O)[C@@H](NC(=O)[C@H](CCCCN)NC(=O)[C@H](CO)NC(=O)[C@@H](N)CC(N)=O)C(C)C)[C@@H](C)O)[C@@H](C)CC)CSSC[C@@H](C(=O)N[C@@H](CC(N)=O)C(=O)N[C@@H](C)C(=O)N[C@@H](CC(C)C)C(=O)N[C@@H](CCCCN)C(=O)O)NC(=O)CNC(=O)[C@H](CC(C)C)NC(=O)[C@H](CCCNC(=N)N)NC(=O)[C@H](CO)NC(=O)[C@H](C(C)C)NC(=O)[C@H](CO)NC(=O)CNC1=O [BNP1‐30] (H-NSKVTHISSCFGHKIDRIGSVSRLGCNALK-OH; disulfide 10-26; N-terminus assumed)
Stimulation of GC‐B in transfected HEK293 cells (murine GC‐B): much more pronounced effect
cGMP effect on GC‐B transfected cells in comparison to BNP1‐32 (murine GC‐B): 3 fold
Efficiency in dose‐response curves of double‐transfected HEK293 cells [1]: more efficient
Increase in plasma cGMP levels compared to BNP1‐32 treated animals (C57B/L6J mice): more pronounced increase
Cardiac ANP mRNA [2]: more pronounced
Cardiac BNP mRNA levels [2]: significantly reduced
cGMP formation in GC‐A‐transfected HEK293 cells (murine GC‐A): significantly higher
Lowering of SBP ([3]; SHR, osmotic minipump 300 ng kg^‐1 min^‐1 for 3 days, versus saline group): 16%
Reduction of systolic BP (abstract) ([3]; model of severe hypertension, 3‐day infusion): 30 mmHg

BNP1‐32: murine B‐type natriuretic peptide 1‐32, synthesised by Biosyntan (SQGSTLRVQQRPQNSKVTHISSCFGHKIDRIG; Brain natriuretic peptide 45; UniProt P40753 77-108, looked up, fragment)
cGMP formation in GC‐A‐transfected HEK293 cells (murine GC‐A): stimulated their native receptor GC‐A

human BNP1‐32: mature human BNP1‐32
Degradation of hBNP1‐32 in human lung homogenate [4]: decreased peak area

murine ANP: murine atrial natriuretic peptide (SLRRSSCFGGRIDRIGAQSGLGCNSFRY; disulfide 7-23 (inferred); ends not checked; UniProt P05125 123-150, looked up)
cGMP formation in GC‐A‐transfected HEK293 cells (murine GC‐A): stimulated their native receptor GC‐A
